# From ChEMBL document CHEMBL3272014, “Synthesis and biological inactivity of some 4alpha,6-cyclo steroids” (1976)
# The source made the active and inactive calls. The rule behind the calls is not given here.
# Experiments:
# [1] = species on record: Oryctolagus cuniculus; experiment: Progestational activity in rabbit at 0.1 to 10 mg by clauberg assay; format: functional, organism-based
# Method in brief: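 Clauberg assay in rabbits: progestational response scored after test steroid at dose levels of 0.1, 1.0 and 10.0 mg.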
# [2] = species on record: Oryctolagus cuniculus; experiment: Antiprogestational activity in rabbit at 0.4 mg by anti-clauberg assay; format: functional, organism-based
# Method in brief: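 Rabbit anti-Clauberg (antiprogestational) assay: test steroid given at 20.0 mg against a progesterone challenge of 0.4 mg. Run by Mason Research Institute for the NIH Contraceptive Development Branch.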
# [3] = species on record: Rattus norvegicus; experiment: Androgenicity in male rat at 10 mg; format: functional, organism-based
# [4] = species on record: Rattus norvegicus; experiment: Antiandrogenicity in male rat assessed as inhibition of increase in seminal vesicle weight using 1.2 mg testosterone at 10 mg; format: functional
# [5] = species on record: Rattus norvegicus; experiment: Antiandrogenicity in male rat assessed as inhibition of increase in levator ani weight using 1.2 mg testosterone at 10 mg; format: functional
# [6] = species on record: Rattus norvegicus; experiment: Antiandrogenicity in male rat assessed as inhibition of increase in ventral prostate weight using 1.2 mg testosterone at 10 mg; format: functional, Prostate gland
# [7] = species on record: Rattus norvegicus; experiment: Androgenicity in male rat at 0.1 to 10 mg; format: functional, organism-based
# [8] = species on record: Rattus norvegicus; experiment: Antiandrogenicity in male rat assessed as inhibition of increase in ventral prostate weight using 2.4 mg testosterone at 10 mg; format: functional, Prostate gland
# [9] = species on record: Rattus norvegicus; experiment: Antiandrogenicity in male rat assessed as inhibition of increase in levator ani weight using 2.4 mg testosterone at 10 mg; format: functional
# [10] = species on record: Rattus norvegicus; experiment: Antiandrogenicity in male rat assessed as inhibition of increase in seminal vesicle weight using 2.4 mg testosterone at 10 mg; format: functional
smiles,measurement,setting,value
CC(=O)[C@H]1CC[C@H]2[C@@H]3CC4[C@@H]5[C@H]4C(=O)CC[C@]5(C)[C@H]3CC[C@]12C (stereo partly drawn),Activity,[1],inactive
CC(=O)[C@H]1CC[C@H]2[C@@H]3CCC4=CC(=O)CC[C@]4(C)[C@H]3CC[C@]12C,Activity,[2],inactive
C[C@]12CC[C@@H]3[C@H]4CCC(=O)[C@H]5C(C[C@H]3[C@@H]1CCC2=O)[C@@H]45 (stereo partly drawn),Activity,[3],Active
same,inhibition (INH),[4],<20%
same,inhibition (INH),[5],<20%
same,inhibition (INH),[6],<20%
CC(=O)O[C@H]1CC[C@H]2[C@@H]3CC4[C@@H]5[C@H]4C(=O)CC[C@]5(C)[C@H]3CC[C@]12C (stereo partly drawn),Activity,[7],Active
same,inhibition (INH),[8],<20%
same,inhibition (INH),[4],<20%
same,inhibition (INH),[9],<20%
same,inhibition (INH),[10],<20%
same,inhibition (INH),[5],<20%
same,inhibition (INH),[6],<20%
